Source: paper PMC8829947 (ACS Omega, 2022)
Values after ≈ are worked out from the molar mass of the structure shown. Read-outs that look alike come from different tables or passages of the source.

Assays:
E. coli BW25113 (WT) = assay: Cell penetration / intracellular accumulation assay; assay type: cell-based, Escherichia coli; conditions: 50 μM, wild-type E. coli
Summary of the method: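 E. coli BW25113 (wild type) cells were incubated with the test compound at 50 μM (reference chelator at 50 or 100 μM) for 10 min at 37 °C. Cells were spun through ice-cold silicone oil (12,000g, 2 min), resuspended in water and lysed by three freeze–thaw cycles. The debris pellet was extracted with MeOH. Pooled extracts were quantified by UPLC–Q-TOF targeted MS/MS against a calibration curve. Biological and technical triplicates.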

E. coli = assay: MIC of single agent, antimicrobial susceptibility test; assay type: cell-based; conditions: Escherichia coli
[1] = test system: K. pneumoniae ATCC 33495::pGDP2 (NDM-1); assay: Meropenem rescue and MIC, antimicrobial susceptibility test; assay type: cell-based, Klebsiella pneumoniae; conditions: for MIC: Klebsiella pneumoniae
[2] = test system: E. coli expressing blaNDM-1; assay: Meropenem rescue concentration, antimicrobial susceptibility test; assay type: cell-based, Escherichia coli; conditions: rescue concentration at meropenem 2 μg/mL, MHB
Summary of the method: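 Checkerboard broth microdilution in Mueller–Hinton broth against E. coli carrying the plasmid-borne MBL gene. Meropenem used five 2-fold dilutions and the test compound six 2-fold dilutions, within 0.5–64 μg/mL; the test compound was dissolved in water or 50% methanol. Inoculum was adjusted to OD625 0.08–0.10, then diluted 200-fold. Incubation was 20 h static at 37 °C, read at OD600. RC is the compound concentration restoring susceptibility at meropenem 2 μg/mL. ≥2 replicates.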

IMP-7 = assay: In vitro enzyme inhibition assay, purified recombinant IMP-7; assay type: biochemical; conditions: read-out: IC50 IMP-7 - Zn; Zn2+-depleted (Chelex-100-treated) buffer
Summary of the method: (§1)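 Purified recombinant enzyme at 4 nM was preincubated 5–10 min at RT with varying inhibitor concentrations. Buffer was 50 mM HEPES pH 7.5, 0.2% DMSO, 1% PEG 4000, with either 10 μM ZnSO4 or no zinc (Chelex-100-treated, 2 h, filtered). Reactions were started with nitrocefin (30 μM final, A490) or meropenem (50 μM final, A300) and followed 60 s. IC50 came from the linear portion of progress curves. Duplicates.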

VIM-2 = VIM-2 (Escherichia coli, UniProt Q5U7L7); assay: In vitro enzyme inhibition assay, purified recombinant VIM-2; assay type: biochemical
Summary of the method: as §1

[3] = Zn2+ affinity by competition with colorimetric PAR assay; assay type: binding; conditions: read-out: Kd,Zn2; PAR 100 μM, ZnSO4 10 μM, pH 7.5, 3 h at 25 °C
Summary of the method: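 The test compound was titrated into Chelex-100-treated 20 mM HEPES, 100 mM NaCl, pH 7.5, containing PAR 100 μM and ZnSO4 10 μM, then incubated 3 h at 25 °C. Zn2+ displacement from PAR was read as the fall in absorbance at 492 nm. Kd was estimated from the known PAR stability constant at pH 7.4.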

NDM-1 = NDM-1 (Klebsiella pneumoniae, UniProt C7C422); assay: In vitro enzyme inhibition assay, purified recombinant NDM-1; assay type: biochemical
Summary of the method: as §1

[4] = test system: A. baumannii ATCC 17978::pROTO2 (NDM-1); assay: Meropenem rescue and MIC, antimicrobial susceptibility test; assay type: cell-based, Acinetobacter baumannii; conditions: rescue concentration at meropenem 2 μg/mL
[5] = IC50 NDM-1 + Zn, Zn2+-supplemented (10 μM) buffer
[6] = IC50 NDM-1 - Zn, Zn2+-depleted (Chelex-100-treated) buffer

Chain of NDM-1 (C7C422 29-270, looked up, species assumed): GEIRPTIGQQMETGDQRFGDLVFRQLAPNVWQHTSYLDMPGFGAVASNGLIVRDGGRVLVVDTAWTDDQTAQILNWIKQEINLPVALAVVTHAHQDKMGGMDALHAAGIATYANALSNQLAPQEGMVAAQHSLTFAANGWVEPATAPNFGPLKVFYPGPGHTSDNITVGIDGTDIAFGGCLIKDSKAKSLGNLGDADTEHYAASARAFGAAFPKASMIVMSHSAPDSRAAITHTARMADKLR

C[C@@H](O)[C@H]1C(=O)N2C(C(=O)O)=C(S[C@@H]3CN[C@H](C(=O)N(C)C)C3)[C@H](C)[C@H]12 [meropenem, reference compound]
intracellular accumulation (E. coli BW25113 (WT); 10 min 37 °C): 43.9 nmol/10^12 CFU | MIC (E. coli; read-out: MIC of meropenem against resistant E. coli): 64 µg/mL | MIC ([1]; ATCC33495, read-out: Meropenem MIC (Table 3 footnote b)): 16 to 32 µg/mL (≈ 41.7 to 83.4 µM)

CC(C)(S)C(NC[C@H](NC[C@H](N)C(=O)O)C(=O)O)C(=O)O (stereo in doubt) [Compound 15, (S)-2-(((S)-2-(((S)-2-Amino-2-carboxyethyl)amino)-2-carboxyethyl)amino)-3-mercapto-3-methylbutanoic Acid]
RC in MHB, NDM-1 [2]: 32 µg/mL | IC50 (IMP-7): > 500 µM | IC50 (VIM-2): 361 ± 29 µM | Kd [3]: 0.0023 ± 0.0004 µM | IC50 (NDM-1; [5]): 56.1 ± 2.5 µM | IC50 (NDM-1; [6]): 98.6 ± 4 µM | MIC (E. coli; read-out: MIC (antimicrobial activity)): 64 µg/mL | MIC ([1]; ATCC33495, read-out: MIC of compound (Table 3 footnote c)): 16 to 32 µg/mL

N[C@@H](CN[C@@H](CN[C@@H](CC(=O)O)C(=O)O)C(=O)O)CSc1ccccc1 [Compound 4]
RC in MHB, NDM-1 [2]: 8 µg/mL | RC in MHB, A. baumannii ATCC 17978::pROTO2 (NDM-1) [4]: 8 μg/mL | intracellular accumulation increase relative to AMA (E. coli BW25113 (WT)): 1.5 fold | IC50 (IMP-7): 32 ± 3.1 µM | IC50 (VIM-2): 246 ± 23 µM | Kd [3]: 0.0004 ± 7e-05 µM | IC50 (NDM-1; [5]): 12.5 ± 0.8 µM | IC50 (NDM-1; [6]): 150 ± 16 µM | RC in MHB, K. pneumoniae ATCC 33495::pGDP2 (NDM-1) ([1]; rescue concentration at meropenem 2 μg/mL, MHB): 8 μg/mL
